Assay outcomes from PubChem.
Casp6 inh: blocks human caspase-6 cleavage activity. purified caspase-6, Z-VEID-R110 cleavage fluorescence. inhibition, % at 12.5 µM. 350,000 compounds, 0.53% hits. AID 686996;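 active = mean inhibition across replicates at least about 35%, with every replicate also reaching that limit, limit read from the data; inconclusive = only one of the two criteria met; inactive = neither criterion met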;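 also: 0% = median of neutral control wells and 100% = no fluorescence left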
XiGFP reactiv: reactivates the inactive X chromosome in mouse fibroblasts | AID 743238 | XiGFP mouse fibroblasts, % GFP-positive cells imaging, 3 d; cells co-treated with 5-aza-dC sensitizer; scaled so ellipticine positive control = 100% | activation, % at 7.58 µM | 360,000 compounds, 0.055% hits;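 active = mean normalized replicate activation at least 10% and every replicate at or above 10%; inconclusive = only one of the two criteria met; inactive = mean below 10% and not all replicates reach 10%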;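 also: 0% = median of on-plate neutral control wells and 100% = ellipticine 6 µM median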
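System: XiGFP fibroblasts, SV40-immortalized. Medium: DMEM plus 5-aza-dC sensitizer. Doses: single point. Timing: 3 d treatment, 15 min room-temperature fixation. Control set: ellipticine 6 µM.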
Wnt act: Wnt/beta-catenin pathway activation. 300,000 compounds, 1.2% hits. Wnt/beta-catenin reporter cell assay, activator, plate reader. activation, % at 9.35 µM; in the data active = activation above about 30%, passing the limit was not always enough; inconclusive = no clear call, values can overlap the other calls;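 also: 0% = neutral control wells and 100% = positive control wells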
MITF TRPM1 HTS: MITF TRPM1 promoter activation in melanoma cells. activation, % at 12.5 µM. SK-MEL-5 TRPM1-promoter luciferase, 24 h; % of positive control, neutral wells = 0. 300,000 compounds, 0.75% hits;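 active = mean activation of at least 80% with every replicate also reaching 80%; inconclusive = mean reaches 80% but some replicate falls short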;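 also: 0% = neutral control wells and 100% = parthenolide positive control wells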
NSD2 HMT inh: NSD2 (human) methyltransferase inhibition | O96028 | AID 743445 | 310,000 compounds, 0.54% hits | NSD2 peptide methylation, AlphaScreen, 120 min | inhibition, % at 12.5 µM; in the data active = inhibition above about 50%
esBAF inh: blocks esBAF chromatin remodeling in mouse ES cells; reporter increase, % at 12.5 µM; Bmi1-luciferase knock-in reporter, 24 h; 100% = twice the neutral-well signal; 350,000 compounds, 2% hits; in the data active = activation above about 40%; inconclusive = no clear call, values can overlap the other calls;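 also: 0% = median of the plate's neutral control wells and 100% = double that signal; a rise in the Bmi1 reporter signal indicates esBAF inhibition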
An asterisk follows results filed as active; ? = inconclusive; . = no result given. Only some compounds are listed: those with a hit (about 3% of all), similar ones and a draw of the others.

SMILES	Casp6 inh	XiGFP reactiv	Wnt act	MITF TRPM1 HTS	NSD2 HMT inh	esBAF inh
C[C@@H]1CCCCO[C@@H](CN(C)C(=O)Nc2ccc(C(F)(F)F)cc2)[C@@H](C)CN([C@H](C)CO)C(=O)c2cc(NC(=O)c3ccncc3)ccc2O1	1	0	.	.	.	.
COc1cccc2c1OC1(CCN(C(C)C)CC1)N1N=C(c3cccnc3)CC21 (configuration not stated)	-1	0	34*	.	0	.
Cc1cc(OCc2cc(C(=O)NC(C)c3cnn(C)c3)no2)cc(C)c1Cl (configuration not stated)	5	0	.	.	-1	72*
CC(C)NC(=O)N(C)C[C@@H]1Oc2ccc(N)cc2C(=O)N(C)C[C@H]1C	.	0	.	.	.	.
O=[N+]([O-])c1cccc(-c2nnn(C34CC5CC(CC(C5)C3)C4)n2)c1	.	.	.	71	0	50*
CCOc1ccc(C(=O)Nc2cc(NC(=O)c3ccc(OCC)c(Cl)c3)cc(C(=O)O)c2)cc1Cl	32	0	-1	12	.	6
C[C@@H]1CCCCO[C@@H](CN(C)S(C)(=O)=O)[C@H](C)CN([C@@H](C)CO)C(=O)c2cc(NC(=O)c3ccncc3)ccc2O1	.	-1	.	.	.	-3
CN1C(=O)/C(=C2\SC(N3CCCCCC3)=NC2=O)c2ccccc21	15	.	.	.	0	46*
CC(C)(C)c1csc(NC(=O)c2ccc3nccnc3c2)n1	.	.	.	114*	9	.
COc1ccc(-c2cn3ccccc3n2)cc1	-1	2	0	0	-7	-44
CC(=O)N[C@H]1C=C[C@H](CC(=O)NCc2ccc(Cl)cc2)O[C@H]1CO	3	0	.	.	.	-1
O=C1N=C(N2CCCCC2)S/C1=C\c1ccc(Br)cc1	35	0	0	.	-3	31
CC(/C=N/NC(=O)c1cccc(F)c1)=C\c1ccccc1	-2	0	40*	44	-1	7
CCC(=O)N(C)C[C@H]1Oc2cc(-c3cncnc3)ccc2S(=O)(=O)N([C@H](C)CO)C[C@@H]1C	-4	-1	.	.	.	3
Cn1ccc2cc(OCc3ccccc3)ccc21	4	0	6	70	-1	49*
O=C(C1=C(O)C(=O)N(c2nc3ccc(Cl)cc3s2)C1c1ccco1)c1ccco1 (configuration not stated)	88*	1	33*	-14	0	?
Nc1c(C(=O)c2cccs2)oc2ccccc12	-1	.	.	.	-2	54*
N#Cc1ccccc1OCc1nnc(-c2ccccc2Br)o1	0	0	29	159*	-6	55*
COc1cccc2[nH]c(=O)c(-c3ccccc3)cc12	0	0	21	105*	3	56
CC1CCc2c(sc(NC(=O)COC(=O)C3CCCO3)c2C#N)C1 (configuration not stated)	-5	0	2	20	-1	.
S=C(c1ccc(-c2ccc(Cl)cc2Cl)o1)N1CCCCC1	.	.	27	60	10	53*
N#Cc1c(SCC(=O)Nc2cccc(F)c2)sc2c(O)cc(=O)[nH]c12	44*	0	3	-2	4	2
O=C(CCCc1nc2ccccc2s1)Nc1ccccc1	3	0	2	-12	-13	-10
Cc1cc(C)cc(C(=O)N/N=C/c2ccoc2)c1	6	0	-2	-1	-2	.
COc1ncccc1-c1nnn(-c2ccccc2Br)n1	1	0	16	16	.	22
SMILES	Casp6 inh	XiGFP reactiv	Wnt act	MITF TRPM1 HTS	NSD2 HMT inh	esBAF inh
COc1ccc(/C=C2\NC(=S)N(CC3CCCO3)C2=O)c(OC)c1 (configuration not stated)	.	.	18	52	.	48*
O=C(Nc1ccc(F)cc1)c1ccc2ncsc2c1	2	0	20	73	0	?
O=C(C[C@@H]1CC[C@H](NC(=O)C2CCC2)[C@@H](CO)O1)NC1CCC1	9	0	.	.	.	3
COCCNC(=O)c1ccc2c(c1)NC(=O)CS2	.	.	.	-1	2	.
COc1ccc(/C=C/C(=O)Nc2cccc(S(=O)(=O)NC3=NCCCCC3)c2)cc1	3	0	-3	55	-2	36
CC(=O)c1c(C)[nH]c(C(=O)OCC(=O)N2CCc3ccccc32)c1C	.	.	0	53	-3	54*
Cc1cc(C)n(CC(C)NC(=O)c2cc(COc3c(F)cccc3F)on2)n1 (configuration not stated)	-1	0	-2	-4	0	.
Cc1cn(-c2ccc(Br)cc2)[nH]c1=O	-3	.	11	23	23	52*
CCCc1cn(CC[C@H]2CC[C@H](NS(=O)(=O)c3ccccc3Cl)[C@@H](CO)O2)nn1	-1	0	.	.	.	1
CCOc1ccc2c(c1)C(C)=CC(C)(C)N2C(=O)Nc1ccccc1F	11	0	.	-9	65*	.
COc1ccc2c3c([nH]c2c1)[C@@H](CO)N(Cc1ccccn1)CC31CCN(C(=O)c2ccccn2)CC1	0	0	.	.	.	.
COc1ccc2c3c([nH]c2c1)[C@H](CO)N(C)CC31CCN(C(=O)NC(C)C)CC1	.	1	.	.	.	.
COc1ccccc1C(=O)O/N=C(\N)c1ccc(Cl)cc1	.	.	-4	38	-9	52*
O=C(C1CCC1)N1C[C@@H]2[C@H](c3ccccc31)[C@@H](CO)N2C(=O)Cc1ccccn1	.	0	.	.	.	0
CCN(CC(=O)Nc1cc(Cl)ccc1C)C(=O)c1ccc2c(=O)n3c(nc2c1)CCC3	-2	0	3	5	0	-4
CN1C(=O)c2cc(NS(=O)(=O)c3cccc(F)c3)ccc2OC[C@H]2O[C@H](CC(=O)O)CC[C@@H]21	5	0	.	.	.	4
Cc1cccc(NC(=O)c2c(O)c3ccccc3[nH]c2=O)c1	1	0	41*	106*	.	49*
C=CCN1C(=O)/C(=C/c2ccc(OCC(=O)O)cc2)S/C1=N/c1nccs1	38*	1	-1	-2	1	.
Cc1cc(OCc2cc(C(=O)N(C)C(C)c3ccccn3)no2)cc(C)c1Cl (configuration not stated)	6	0	20	30	20	57*
S=C(NCC1CCCO1)Nc1ccc(Cl)cc1Cl (configuration not stated)	.	0	?	10	-1	49*
CCN1C(=O)/C(=C2\C=Cc3cc(C)ccc3N2CC)OC1=S	.	.	.	3	28	3
COC(=O)c1ccccc1N/C=C/C(=O)c1ccc(Br)cc1	4	0	15	55	-1	35
O=S(=O)(NC[C@@H]1CC[C@H]2[C@H](CN2Cc2cccc(-c3ccccn3)c2)O1)c1ccccc1	2	.	.	.	.	.
COc1ccc(CN=C2Nc3ccccc3CS2)cc1	-1	.	.	.	-1	61*
